The values that follow come from ChEMBL document CHEMBL2010782, “Combination of a Beta adrenoceptor modulator and a norepinephrine-serotonin uptake inhibitor for the treatment of obesity” (ACS Med Chem Lett, 2011).

For orientation: Ki means the dissociation constant of the complex between target and ligand, obtained from inhibition or displacement. Read a low Ki as a stronger hold on the target. Usually EC50 stands for the midpoint of the concentration-response curve. In general, Tmax refers to the time from dosing to the highest level. Broadly, the Emax is the maximal effect, on the per cent scale that the assay sets.

Structures are written as SMILES. Calls of active or inactive are those of the source. The rule behind the calls is not given here. Where only a bound is given, the exact number is not on record here.

Data set [1] addresses T1, Beta-2 adrenergic receptor (Homo sapiens, UniProt P07550). Description: Displacement of [125I]Iodocyanopindolol from human adrenergic beta2 receptor expressed in insect sf9 cells by scintillation counting.
Target sequence in this assay (P07550 whole entry): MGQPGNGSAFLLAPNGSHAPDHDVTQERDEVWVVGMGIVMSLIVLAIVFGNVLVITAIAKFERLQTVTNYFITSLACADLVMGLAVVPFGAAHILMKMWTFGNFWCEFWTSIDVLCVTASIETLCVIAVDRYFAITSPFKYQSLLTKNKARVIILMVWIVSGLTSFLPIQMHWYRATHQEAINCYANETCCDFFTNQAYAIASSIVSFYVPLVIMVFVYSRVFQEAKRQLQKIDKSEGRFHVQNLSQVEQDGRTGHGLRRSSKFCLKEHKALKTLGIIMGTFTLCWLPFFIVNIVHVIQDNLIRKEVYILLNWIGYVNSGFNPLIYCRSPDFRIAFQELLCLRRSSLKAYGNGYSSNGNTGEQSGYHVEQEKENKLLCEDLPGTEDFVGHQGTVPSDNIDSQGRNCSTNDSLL
Data set [2] deals with T2, Beta-1 adrenergic receptor (Homo sapiens, UniProt P08588). Description: Displacement of [125I]Iodocyanopindolol from human adrenergic beta1 receptor expressed in insect sf9 cells by scintillation counting. For orientation: In a radioligand displacement assay an active substance lowers the binding of a labelled ligand.
Target sequence in this assay (P08588 whole entry): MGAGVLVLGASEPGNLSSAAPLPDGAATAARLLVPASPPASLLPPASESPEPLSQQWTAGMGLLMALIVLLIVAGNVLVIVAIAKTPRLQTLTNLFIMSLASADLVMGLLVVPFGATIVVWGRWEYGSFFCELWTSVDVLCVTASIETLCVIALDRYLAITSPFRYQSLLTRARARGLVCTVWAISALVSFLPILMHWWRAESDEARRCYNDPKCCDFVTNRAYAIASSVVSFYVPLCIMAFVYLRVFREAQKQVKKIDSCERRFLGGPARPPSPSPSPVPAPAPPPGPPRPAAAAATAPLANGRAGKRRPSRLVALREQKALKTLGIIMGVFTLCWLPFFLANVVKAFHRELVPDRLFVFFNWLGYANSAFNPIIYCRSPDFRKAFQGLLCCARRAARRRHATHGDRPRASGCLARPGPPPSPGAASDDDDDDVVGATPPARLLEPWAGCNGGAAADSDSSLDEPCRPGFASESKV
The target in data set [3] is T2, Beta-1 adrenergic receptor. Description: Agonist activity at human adrenergic beta1 receptor expressed in DHB-11 CHO cells assessed as cAMP accumulation after 20 mins by scintillation proximity assay. In kind it is functional, cell-based. For orientation: Cyclic AMP is a second messenger, typically raised through Gs and lowered through Gi signalling.
Target sequence in this assay (P08588 whole entry): as above
Data set [4] has as its target T3, Beta-3 adrenergic receptor (Homo sapiens, UniProt P13945). Description: Agonist activity at human adrenergic beta3 receptor expressed in DHB-11 CHO cells assessed as cAMP accumulation after 20 mins by scintillation proximity assay. In kind it is functional, cell-based.
Target sequence in this assay (P13945 whole entry): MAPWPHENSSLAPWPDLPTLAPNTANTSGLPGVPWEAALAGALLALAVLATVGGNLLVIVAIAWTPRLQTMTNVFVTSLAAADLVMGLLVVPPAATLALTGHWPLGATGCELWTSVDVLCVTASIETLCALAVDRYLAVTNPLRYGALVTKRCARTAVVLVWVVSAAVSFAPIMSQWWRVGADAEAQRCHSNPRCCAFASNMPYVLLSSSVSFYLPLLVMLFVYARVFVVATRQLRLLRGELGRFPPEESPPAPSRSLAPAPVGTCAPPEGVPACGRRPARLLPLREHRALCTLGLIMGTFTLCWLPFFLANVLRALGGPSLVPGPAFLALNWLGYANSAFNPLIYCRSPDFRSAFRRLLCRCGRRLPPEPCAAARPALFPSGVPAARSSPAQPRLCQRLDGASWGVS
In data set [5] the target is T1, Beta-2 adrenergic receptor. Description: Agonist activity at human adrenergic beta2 receptor expressed in DHB-11 CHO cells assessed as cAMP accumulation after 20 mins by scintillation proximity assay. The class given is functional, cell-based.
Target sequence in this assay (P07550 whole entry): as the sequence (P07550 whole entry) above
The target in data set [6] is Beta-3 adrenergic receptor (Rattus norvegicus, UniProt P26255). Nature of the data set: Agonist activity at rat adrenergic beta3 receptor expressed in DHB-11 CHO cells assessed as cAMP accumulation after 20 mins by scintillation proximity assay. The class given is functional, cell-based.
The nature of data set [7]: Tmax in healthy human plasma. In kind it is ADME, organism-based. In short, it runs like this: (§1)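 Healthy human volunteers were dosed and plasma concentrations followed over time. Tmax was taken from the plasma profile, and terminal elimination half-life was estimated after a 60-mg dose.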
The species named for data set [8] is Homo sapiens. Description: Inhibition of sibutramine-induced increase in diastolic blood pressure in human at 30 to 300 mg. In kind it is functional, Artery.
The species entered for data set [9] is Homo sapiens. Description: Inhibition of sibutramine-induced increase in systolic blood pressure in human at 30 to 300 mg. In kind it is functional, Artery.
For data set [10], the species on record is Homo sapiens. Description: Inhibition of sibutramine-induced increase in heart rate in human at 30 to 300 mg. In kind it is functional.
Data set [11] can be described thus: Elimination half life in healthy human at 60 mg. In kind it is ADME, organism-based. The following applies: in vivo, read-out: beta t1/2 (converted). Summed up: as §1
Data set [12] has as its target T1, Beta-2 adrenergic receptor. Nature of the data set: Agonist activity at human adrenergic beta2 receptor expressed in DHB-11 CHO cells assessed as cAMP accumulation after 20 mins by scintillation proximity assay relative to isoproterenol. The class given is functional, cell-based. Summed up:
(§2)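 Whole-cell functional assay in transfected CHO cells expressing the human receptor, read as stimulated cAMP accumulation. Values are reported as the geometric mean ± standard deviation, with the number of runs (n) given.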
Target sequence in this assay (P07550 whole entry, looked up): as the sequence (P07550 whole entry) above

The test system of data set [13] is Rattus norvegicus. Nature of the data set: Antiobesity activity in Long-Evans rat assessed as increase in lipid utilization at 10 mg/kg, po measured after 4 hrs by indirect calorimetry analysis relative to control. The class given is functional, organism-based. More on the design: dose 10 mg/kg. Summed up:
(§3)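 Male Long–Evans rats with diet-induced obesity on a caloric dense diet received single oral doses of 3 or 10 mg/kg, with vehicle-treated rats as controls. Respiratory quotient (lipid utilization) and energy expenditure were followed by indirect calorimetry for about 4 h. Groups were compared by ANOVA with SNK post hoc test, p < 0.05.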

Data set [14] relates to Rattus norvegicus. Description: Antiobesity activity in po dosed Long-Evans rat assessed as increase in energy expenditure measured after 4 hrs by indirect calorimetry analysis relative to control. In kind it is functional, organism-based. In short, it runs like this:
as §3

The target of data set [15] is T2, Beta-1 adrenergic receptor. Description: Agonist activity at human adrenergic beta1 receptor expressed in DHB-11 CHO cells assessed as cAMP accumulation after 20 mins by scintillation proximity assay relative to isoproterenol. In kind it is functional, cell-based. Summed up: as §2
Target sequence in this assay (P08588 whole entry, looked up): as the sequence (P08588 whole entry) above
The test system of data set [16] is Rattus norvegicus. Nature of the data set: Antiobesity activity in Long-Evans rat assessed as decrease in respiratory quotient at 3 to 10 mg/kg, po measured after 4 hrs by indirect calorimetry analysis relative to control. The class given is functional, organism-based. Summed up: as §3
In data set [17] the target is Beta-3 adrenergic receptor (Rattus norvegicus) (UniProt P26255). Nature of the data set: Agonist activity at rat adrenergic beta3 receptor expressed in DHB-11 CHO cells assessed as cAMP accumulation after 20 mins by scintillation proximity assay relative to isoproterenol. The class given is functional, cell-based.
The subject of data set [18] is Rattus norvegicus. Description: Antiobesity activity in po dosed Long-Evans rat assessed as increase in lipid utilization measured after 4 hrs by indirect calorimetry analysis relative to control. The class given is functional, organism-based. In short, it runs like this: as §3
Data set [19] has as its target T3, Beta-3 adrenergic receptor. Nature of the data set: Agonist activity at human adrenergic beta3 receptor expressed in DHB-11 CHO cells assessed as cAMP accumulation after 20 mins by scintillation proximity assay relative to isoproterenol. In kind it is functional, cell-based.
Target sequence in this assay (P13945 whole entry, looked up): as the sequence (P13945 whole entry) above

Sequence of Beta-3 adrenergic receptor (Rattus norvegicus, UniProt P26255) (P26255 whole entry): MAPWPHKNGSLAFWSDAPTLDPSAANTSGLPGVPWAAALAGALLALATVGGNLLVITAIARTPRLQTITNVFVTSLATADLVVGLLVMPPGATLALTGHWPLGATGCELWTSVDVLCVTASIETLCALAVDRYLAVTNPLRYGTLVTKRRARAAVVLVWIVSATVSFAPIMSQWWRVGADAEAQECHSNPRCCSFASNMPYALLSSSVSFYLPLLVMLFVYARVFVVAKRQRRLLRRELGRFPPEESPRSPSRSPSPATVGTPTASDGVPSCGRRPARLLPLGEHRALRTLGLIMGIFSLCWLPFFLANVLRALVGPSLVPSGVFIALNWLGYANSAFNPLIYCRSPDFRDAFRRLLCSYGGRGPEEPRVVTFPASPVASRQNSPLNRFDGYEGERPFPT
Sequence of Beta-3 adrenergic receptor (Rattus norvegicus) (P26255 whole entry): as above

Take `CC(C)(Cc1ccc(Oc2ccc(C(N)=O)cn2)cc1)NC[C@H](O)COc1cccc2[nH]c3ccccc3c12` [listing 1 of 3 here]: the inhibition constant Ki turned out to be 0.012 nM in [1] and 0.023 nM in data set [2].

`CC(C)(Cc1ccc(Oc2ccc(C(N)=O)cn2)cc1)NC[C@H](O)COc1cccc2[nH]c3ccccc3c12` [listing 2 of 3 here]: the concentration for a half-maximal effect (EC50) was above 3160 nM in [3], 2.4 nM in data set [4], above 3160 nM in data set [5] and 5 nM in [6].

Take `CC(C)(Cc1ccc(Oc2ccc(C(N)=O)cn2)cc1)NC[C@H](O)COc1cccc2[nH]c3ccccc3c12` [LY377604]: the Tmax in data set [7] amounted to 2 h. Also, the Activity was 4.2 mmHg in data set [8], 5.5 mmHg in data set [9] and 10.5 bpm in [10]. Moreover, the half-life in data set [11] was 9 h.

As for `CC(C)(Cc1ccc(Oc2ccc(C(N)=O)cn2)cc1)NC[C@H](O)COc1cccc2[nH]c3ccccc3c12` [listing 3 of 3 here], the Emax was below 10% in data set [12], below 10% in data set [15], 55.5% in data set [17] and 73.8% in data set [19]. Also, the result in data set [13] and in data set [16] was Active. For the same compound, the Activity result in data set [14] and in data set [18] was “Dose-dependent effect” each time.
